Assay results from ChEMBL document CHEMBL3739331, “Synthesis and Bioactivities of Kanamycin B-Derived Cationic Amphiphiles” (J Med Chem, 2015).
In brackets after ≈: the same amount, converted by molar mass. Activity calls are given as the source filed them. The calls are words filed in the database; no cut-off is given here.

Columns and labels:
Candida albicans [1] = test: (§1) Antifungal activity against azole-resistant Candida albicans ATCC 90819 after 48 hrs in presence of (2R,3S,4R,5R,6R)-5-amino-2-(aminomethyl)-6-((1R,2S,3S,4R,6S)-4,6-diamino-3-((2S,3R,4S,5S,6S)-4-amino-6-(dodecylthiomethyl)-3,5-dihydroxytetrahydro-2H-pyran-2-yloxy)-2-hydroxycyclohexyloxy)tetrahydro-2H-pyran-3,4-diol by checkerboard microdilution assay; assay type: functional; details: ATCC 90819, 48 h
Procedure, shortened: (§2)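 Checkerboard combinations of the aminoglycoside amphiphile with posaconazole against yeast strains, run in duplicate. Each agent's MIC is taken alone and in combination. The fractional inhibitory concentration index (FICI) is calculated to classify the interaction.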

Candida albicans [2] = test: as §1, with “MYA-1003” for “ATCC 90819”; assay type: functional; details: MYA-1003, 48 h; procedure, shortened: as §2
Candida albicans [3] = test: as §1, with “64124” for “90819”; assay type: functional; details: ATCC 64124, 48 h; procedure, shortened: as §2
Candida albicans [4] = test: Antifungal activity against azole-resistant Candida albicans MYA-1237 after 48 hrs by microbroth dilution method; assay type: functional; details: MYA-1237, 48 h
Procedure, shortened: (§3)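 Yeast MIC by broth microdilution, run in duplicate. The aminoglycoside compounds are read as MIC-0 (complete inhibition). Azoles are read as MIC-2 (50% inhibition).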

Candida albicans [5] = test: Antifungal activity against azole-resistant Candida albicans ATCC 90819 after 48 hrs by microbroth dilution method; assay type: functional; details: ATCC 90819, 48 h; procedure, shortened: as §3
Candida albicans [6] = test: as §1, with “64124 assessed as fractional inhibition” for “90819”; assay type: functional; details: ATCC 64124, 48 h; procedure, shortened: as §2
Candida albicans [7] = test: as §1, with “MYA-1003 assessed as fractional inhibition” for “ATCC 90819”; assay type: functional; details: MYA-1003, 48 h; procedure, shortened: as §2
Candida albicans [8] = test: as §1, with “90819 assessed as fractional inhibition” for “90819”; assay type: functional; details: ATCC 90819, 48 h; procedure, shortened: as §2
Candida albicans [9] = test: as §1, with “MYA-1237 assessed as fractional inhibition” for “ATCC 90819”; assay type: functional; details: MYA-1237, 48 h; procedure, shortened: as §2
Candida albicans [10] = test: Antifungal activity against azole-susceptible Candida albicans ATCC MYA-2876 after 48 hrs by microbroth dilution method; assay type: functional; details: ATCC MYA-2876, 48 h; procedure, shortened: as §3
Candida albicans [11] = test: as §1, with “MYA-1237” for “ATCC 90819”; assay type: functional; details: MYA-1237, 48 h; procedure, shortened: as §2
Candida albicans [12] = test: as §1, with “azole-susceptible” for “azole-resistant”, “MYA-2310” for “90819”; assay type: functional; details: ATCC MYA-2310, 48 h; procedure, shortened: as §2
Candida albicans [13] = test: as §1, with “10231 assessed as fractional inhibition” for “90819”; assay type: functional; details: ATCC 10231, 48 h; procedure, shortened: as §2
Candida albicans [14] = test: Antifungal activity against azole-resistant Candida albicans ATCC 10231 after 48 hrs by microbroth dilution method; assay type: functional; details: ATCC 10231, 48 h; procedure, shortened: as §3
Candida albicans [15] = test: as §1, with “azole-susceptible” for “azole-resistant”, “MYA-2310 assessed as fractional inhibition” for “90819”; assay type: functional; details: ATCC MYA-2310, 48 h; procedure, shortened: as §2
Candida albicans [16] = test: as §1, with “10231” for “90819”; assay type: functional; details: ATCC 10231, 48 h; procedure, shortened: as §2
Aspergillus nidulans = test: Antifungal activity against Aspergillus nidulans ATCC 38163 after 48 hrs by microbroth dilution method; assay type: functional; details: ATCC 38163, 48 h
Procedure, shortened: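 Filamentous fungus MIC by broth microdilution, run in duplicate. All compounds are read as MIC-0 (complete inhibition).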

Candida albicans [17] = test: as §1, with “azole-susceptible” for “azole-resistant”, “MYA-2876 assessed as fractional inhibition” for “90819”; assay type: functional; details: ATCC MYA-2876, 48 h; procedure, shortened: as §2
Candida albicans [18] = test: Antifungal activity against azole-resistant Candida albicans ATCC 64124 after 48 hrs by microbroth dilution method; assay type: functional; details: ATCC 64124, 48 h; procedure, shortened: as §3
Candida albicans [19] = test: as §1, with “azole-susceptible” for “azole-resistant”, “MYA-2876” for “90819”; assay type: functional; details: ATCC MYA-2876, 48 h; procedure, shortened: as §2
Candida albicans [20] = test: Antifungal activity against azole-resistant Candida albicans MYA-1003 after 48 hrs by microbroth dilution method; assay type: functional; details: MYA-1003, 48 h; procedure, shortened: as §3
Enterococcus = test: Antibacterial activity against vancomycin-resistant Enterococcus by microdilution method; assay type: functional
Procedure, shortened: (§4)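 Broth microdilution MIC, in μg/mL, against a panel of Gram-positive and Gram-negative strains. Run at least in duplicate.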

Acinetobacter baumannii = test: Antibacterial activity against Acinetobacter baumannii ATCC 19606 by microdilution method; assay type: functional
Procedure, shortened: (§5)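 Broth microdilution MIC against the named bacterial strain, reported in μg/mL; each determination run at least in duplicate.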

Enterobacter cloacae = test: Antibacterial activity against Enterobacter cloacae ATCC 13047 by microdilution method; assay type: functional; procedure, shortened: as §5
Salmonella enterica = test: Antibacterial activity against Salmonella enterica ATCC 14028 by microdilution method; assay type: functional; procedure, shortened: as §5
Klebsiella pneumoniae = test: Antibacterial activity against Klebsiella pneumoniae ATCC 27736 by microdilution method; assay type: functional; procedure, shortened: as §5
Listeria monocytogenes [21] = test: Antibacterial activity against Listeria monocytogenes ATCC 19115 by microdilution method; assay type: functional; procedure, shortened: as §5
[22] = Activity of Mycobacterium tuberculosis AAC(2')-1c/AAC(3)-4 (unknown origin) assessed as compound conversion to 3'-acetylated product incubated for 20 hrs by TLC analysis
Pseudomonas aeruginosa = test: Antibacterial activity against Pseudomonas aeruginosa ATCC 27853 by microdilution method; assay type: functional; procedure, shortened: as §5
Candida albicans [23] = test: Antifungal activity against azole-resistant Candida albicans ATCC 64124 assessed as cell membrane permeabilization at 62.5 ug/ml after 1 hr by propidium iodide-staining based fluorescence microscopic analysis (reference value: <2%); assay type: functional
Listeria monocytogenes [24] = test: Resistance index, ratio of MIC for Listeria monocytogenes ATCC 19115 after 6-passage to MIC for Listeria monocytogenes ATCC 19115 by microdilution method; assay type: functional
Procedure, shortened: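 Cells grown at subinhibitory concentration (1/2 MIC) seed each next round. The index compares the MIC at a later passage with the starting MIC.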

[25] = Cytotoxicity against human BEAS2B cells after 24 hrs by resazurin assay; assay type: cell-based, BEAS-2B; details: human, beas-2b
A549 = test: Cytotoxicity against human A549 cells after 24 hrs by resazurin assay; assay type: cell-based; details: human, a549, 24 h
Escherichia coli = test: Antibacterial activity against Escherichia coli MC1061 by microdilution method; assay type: functional; procedure, shortened: as §4
Serratia marcescens = test: Activity of Serratia marcescens AAC(6')-2d assessed as compound conversion to monoacetylated product incubated for 20 hrs by TLC analysis
[26] = tested on: Mycobacterium tuberculosis; test: Activity of Mycobacterium tuberculosis AAC(2')-1c assessed as compound conversion to monoacetylated product incubated for 20 hrs by TLC analysis
Candida albicans [27] = test: Antifungal activity against azole-susceptible Candida albicans ATCC MYA-2310 after 48 hrs by microbroth dilution method; assay type: functional; details: ATCC MYA-2310, 48 h; procedure, shortened: as §3
[28] = Activity of AAC(3)-4 (unknown origin)/Serratia marcescens AAC(6')-2d assessed as compound conversion to 3'-acetylated product incubated for 20 hrs by TLC analysis
[29] = Activity of AAC(3)-4 (unknown origin) assessed as compound conversion to monoacetylated product incubated for 20 hrs by TLC analysis
[30] = Activity of Mycobacterium tuberculosis AAC(2')-1c/Serratia marcescens AAC(6')-2d assessed as compound conversion to 6'-monoacetylated product incubated for 20 hrs by TLC analysis
Staphylococcus aureus [31] = test: Antibacterial activity against Staphylococcus aureus NRS385 (USA 300) by microdilution method; assay type: functional; procedure, shortened: as §4
Staphylococcus aureus [32] = test: Antibacterial activity against methicillin-resistant Staphylococcus aureus by microdilution method; assay type: functional; procedure, shortened: as §4
Staphylococcus aureus [33] = test: Antibacterial activity against Staphylococcus aureus ATCC 29213 by microdilution method; assay type: functional; procedure, shortened: as §5
[34] = tested on: Mycolicibacterium smegmatis; test: Antibacterial activity against Mycobacterium smegmatis MC2 155 by microdilution method; assay type: functional; details: str. MC2 155; procedure, shortened: as §4
Staphylococcus aureus [35] = test: Antibacterial activity against Staphylococcus aureus NRS22 (USA 600) by microdilution method; assay type: functional; procedure, shortened: as §5
Bacillus subtilis = test: Antibacterial activity against Bacillus subtilis 168 by microdilution method; assay type: functional; details: subsp. subtilis str. 168; procedure, shortened: as §5
[36] = Activity of Mycobacterium tuberculosis […]/AAC(3)-4 (unknown origin)/Serratia marcescens AAC(6')-2d (unknown origin) assessed as compound conversion to diacetylated adduct incubated for 20 hrs by TLC analysis
Staphylococcus aureus [37] = test: Antibacterial activity against Staphylococcus aureus NRS383 (USA 200) by microdilution method; assay type: functional; procedure, shortened: as §5
Staphylococcus aureus [38] = test: Antibacterial activity against Staphylococcus aureus NRS382 (USA 100) by microdilution method; assay type: functional; procedure, shortened: as §5
[39] = Hemolytic activity against mouse RBC at 100 to 500 ug/ml after 60 mins; assay type: ADME, cell-based; details: erythrocyte, 1 h
[40] = tested on: Staphylococcus epidermidis; test: Antibacterial activity against Staphylococcus epidermidis ATCC 12228 by microdilution method; assay type: functional; procedure, shortened: as §5

`CC[C@@H]([C@H](C)O)n1ncn(-c2ccc(N3CCN(c4ccc(OC[C@@H]5CO[C@@](Cn6cncn6)(c6ccc(F)cc6F)C5)cc4)CC3)cc2)c1=O` [POSACONAZOLE] gave an MIC (Candida albicans [1]) of 0.78 µg/mL, an MIC (Candida albicans [2]) of 0.78 µg/mL and an MIC (Candida albicans [3]) of 0.78 µg/mL. For the same compound, the MIC50 (Candida albicans [4]) was 15.6 µg/mL (≈ 22.3 µM), the MIC50 (Candida albicans [5]) was 31.2 µg/mL (≈ 44.5 µM) and the MIC (Candida albicans [6]) was 1.56 µg/mL. For the same compound, the MIC (Candida albicans [7]) was 1.56 µg/mL, the MIC (Candida albicans [8]) was 0.78 µg/mL and the MIC (Candida albicans [9]) was 0.78 µg/mL. For the same compound, the MIC50 (Candida albicans [10]) was 7.8 µg/mL (≈ 11.1 µM), the MIC (Candida albicans [11]) was 0.78 µg/mL and the MIC (Candida albicans [12]) was 0.39 µg/mL. For the same compound, the MIC (Candida albicans [13]) was 0.06 µg/mL, the MIC50 (Candida albicans [14]) was 0.5 µg/mL (≈ 0.713 µM) and the MIC (Candida albicans [15]) was 1.56 µg/mL. It also gave an MIC (Candida albicans [16]) of 0.06 µg/mL, an MIC (Aspergillus nidulans) of at most 1.95 µg/mL and an MIC (Candida albicans [17]) of 1.56 µg/mL. For the same compound, the MIC50 (Candida albicans [18]) was over 62.5 µg/mL, the MIC (Candida albicans [19]) was 0.78 µg/mL and the MIC50 (Candida albicans [20]) was 15.6 µg/mL (≈ 22.3 µM).
For `NC[C@H]1O[C@H](O[C@H]2[C@H](O)[C@@H](O[C@H]3O[C@H](CO)[C@@H](O)[C@H](N)[C@H]3O)[C@H](N)C[C@@H]2N)[C@H](N)[C@@H](O)[C@@H]1O` [BEKANAMYCIN], the MIC (Enterococcus) was over 128 µg/mL, the MIC (Acinetobacter baumannii) was 4 µg/mL (≈ 8.27 µM) and the MIC (Enterobacter cloacae) was 0.5 µg/mL (≈ 1.03 µM). The MIC (Salmonella enterica) was 2 µg/mL (≈ 4.14 µM), the MIC (Klebsiella pneumoniae) was 4 µg/mL (≈ 8.27 µM) and the MIC (Candida albicans [4]) was over 125 µg/mL. The MIC (Candida albicans [5]) was over 125 µg/mL, the MIC (Listeria monocytogenes [21]) was at most 0.25 µg/mL and the Activity [22] was “inactive”. For the same compound, the MIC (Pseudomonas aeruginosa) was 16 µg/mL (≈ 33.1 µM), the Activity (Candida albicans [23]) was 5% and the Ratio (Listeria monocytogenes [24]) was 4. The Activity [25] was “Non-toxic”, the Activity (A549) was “Non-toxic” and the MIC (Escherichia coli) was 2 µg/mL (≈ 4.14 µM). For the same compound, the Activity (Serratia marcescens) was “Active”, the Activity [26] was “Active” and the MIC (Candida albicans [10]) was over 125 µg/mL. For the same compound, the MIC (Candida albicans [27]) was over 125 µg/mL, the Activity [28] was “inactive” and the Activity [29] was “Active”. For the same compound, the MIC (Candida albicans [14]) was over 125 µg/mL, the Activity [30] was “inactive” and the MIC (Staphylococcus aureus [31]) was 32 µg/mL (≈ 66.2 µM). For the same compound, the MIC (Staphylococcus aureus [32]) was over 128 µg/mL, the MIC (Staphylococcus aureus [33]) was at most 0.25 µg/mL and the MIC [34] was at most 0.25 µg/mL. It also gave an MIC (Aspergillus nidulans) of over 125 µg/mL, an MIC (Staphylococcus aureus [35]) of 32 µg/mL (≈ 66.2 µM) and an MIC (Bacillus subtilis) of 4 µg/mL (≈ 8.27 µM). The Activity [36] was “Active”, the MIC (Candida albicans [18]) was over 125 µg/mL and the MIC (Staphylococcus aureus [37]) was 128 µg/mL (≈ 265 µM). For the same compound, the MIC (Staphylococcus aureus [38]) was over 128 µg/mL, the Activity [39] was “Non-toxic” and the MIC [40] was 0.5 µg/mL (≈ 1.03 µM). The MIC (Candida albicans [20]) was over 125 µg/mL.
